Assay results reported in ChEMBL document CHEMBL1155372, “Design and synthesis of novel deoxybenzoin derivatives as FabH inhibitors and anti-inflammatory agents” (Bioorg Med Chem Lett, 2010).
Converted amounts (≈) assume the structure as drawn. The source made the active and inactive calls. No cut-off for these calls is given here.

How the values were obtained:
Staphylococcus aureus = test: Antibacterial activity against Staphylococcus aureus ATCC 6538; assay type: functional
Bacillus subtilis = test: Antibacterial activity against Bacillus subtilis ATCC 6633; assay type: functional
Trichophyton rubrum = test: Antifungal activity against Trichophyton rubrum ATCC 10218
Escherichia coli = test: Antibacterial activity against Escherichia coli ATCC 35218; assay type: functional
Candida albicans = test: Antifungal activity against Candida albicans ATCC 10231; assay type: functional
Aspergillus niger = test: Antifungal activity against Aspergillus niger ATCC 16404; assay type: functional
Pseudomonas aeruginosa = test: Antibacterial activity against Pseudomonas aeruginosa ATCC 2785; assay type: functional
[1] = Inhibition of Escherichia coli FabH expressed after 25 mins by liquid scintillation counting
AGS [2] = test: Inhibition of Escherichia coli-stimulated IL-8 production in human AGS cells at 15 to 60 umol/L after 12 hrs by ELISA; assay type: functional, cell-based
Procedure, shortened: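 AGS gastric mucosal cells stimulated with Escherichia coli water extract to induce IL-8 production, with agent added at 15, 30 and 60 μmol L⁻¹. IL-8 released was measured in pg mL⁻¹ and compared with extract-stimulated control. Values are means ± SEM of 3–5 experiments.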

AGS [3] = test: Cytotoxicity against human AGS cells at 15 to 60 umol/L after 48 hrs by MTT assay; assay type: cell-based
Procedure, shortened: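 AGS gastric cells incubated with test agent at serial concentrations of 15, 30 and 60 μmol L⁻¹. Viability read by MTT assay 48 h later. Values are means ± SEM of 4–6 experiments.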

SMILES	MIC (Staphylococcus aureus) [µg/mL]	MIC (Bacillus subtilis) [µg/mL]	MIC (Trichophyton rubrum) [µg/mL]	MIC (Escherichia coli) [µg/mL]	MIC (Candida albicans) [µg/mL]	MIC (Aspergillus niger) [µg/mL]	MIC (Pseudomonas aeruginosa) [µg/mL]	IC50 [1] [µM]	inhibition (AGS [2])	Activity (AGS [3])
Cc1ccc(/N=C(/Cc2ccc(F)cc2)c2ccc(O)c(O)c2)cc1	12.5 (≈ 37.3 µM)	25 (≈ 74.5 µM)	> 50	25 (≈ 74.5 µM)	> 50	> 50	50 (≈ 149 µM)			
Oc1ccc(/C(Cc2ccc(Cl)cc2)=N\c2ccc(Cl)cc2)cc1O	50 (≈ 134 µM)	50 (≈ 134 µM)	> 50	6.25 (≈ 16.8 µM)	> 50	> 50	6.25 (≈ 16.8 µM)			
Oc1ccc(/C(Cc2ccc(F)cc2)=N\c2ccc(Br)cc2)c(O)c1	50 (≈ 125 µM)	50 (≈ 125 µM)	> 50	3.12 (≈ 7.81 µM)	> 50	> 50	6.25 (≈ 15.6 µM)	8.3		
O=[N+]([O-])c1ccc(/N=C(/Cc2ccc(Cl)cc2)c2ccc(O)c(O)c2)cc1	12.5 (≈ 32.7 µM)	25 (≈ 65.3 µM)	> 50	25 (≈ 65.3 µM)	> 50	> 50	25 (≈ 65.3 µM)			
CC(=O)Oc1ccccc1C(=O)O [ASPIRIN]									Active	Non-toxic
Cc1ccc(/N=C(/Cc2ccc(Cl)cc2)c2ccc(O)cc2O)cc1	12.5 (≈ 35.5 µM)	25 (≈ 71.1 µM)	> 50	12.5 (≈ 35.5 µM)	> 50	> 50	12.5 (≈ 35.5 µM)	15.1		
Cc1ccc(/N=C(/Cc2ccc(F)cc2)c2ccc(O)cc2O)cc1	25 (≈ 74.5 µM)	25 (≈ 74.5 µM)	> 50	25 (≈ 74.5 µM)	> 50	> 50	25 (≈ 74.5 µM)	35.3		
O=[N+]([O-])c1ccc(/N=C(/Cc2ccc(F)cc2)c2ccc(O)c(O)c2)cc1	50 (≈ 136 µM)	50 (≈ 136 µM)	> 50	25 (≈ 68.2 µM)	> 50	> 50	25 (≈ 68.2 µM)			
O=C(Cc1ccc(F)cc1)c1ccc(O)cc1O			> 50		> 50	> 50				
O=C(Cc1ccc(Cl)cc1)c1ccc(O)c(O)c1			> 50		> 50	> 50				
Oc1ccc(/C(Cc2ccc(Cl)cc2)=N\c2ccc(Br)cc2)cc1O	25 (≈ 60 µM)	25 (≈ 60 µM)	> 50	12.5 (≈ 30 µM)	> 50	> 50	12.5 (≈ 30 µM)			
Oc1ccc(/C(Cc2ccc(Cl)cc2)=N\c2ccc(Cl)cc2)c(O)c1	25 (≈ 67.2 µM)	25 (≈ 67.2 µM)	> 50	0.78 (≈ 2.1 µM)	> 50	> 50	1.56 (≈ 4.2 µM)	1.8		Non-toxic
O=C(Cc1ccc(F)cc1)c1ccc(O)c(O)c1			> 50		> 50	> 50				
O=C(Cc1ccc(Cl)cc1)c1ccc(O)cc1O			> 50		> 50	> 50				
Cc1ccc(/N=C(/Cc2ccc(Cl)cc2)c2ccc(O)c(O)c2)cc1	50 (≈ 142 µM)	50 (≈ 142 µM)	> 50	25 (≈ 71.1 µM)	> 50	> 50	50 (≈ 142 µM)			
Oc1ccc(/C(Cc2ccc(F)cc2)=N\c2ccc(Cl)cc2)c(O)c1	50 (≈ 141 µM)	50 (≈ 141 µM)	> 50	1.56 (≈ 4.39 µM)	> 50	> 50	1.56 (≈ 4.39 µM)	3.9		
CC1(C)S[C@@H]2[C@H](NC(=O)Cc3ccccc3)C(=O)N2[C@H]1C(=O)O [PENICILLIN G]	1.56 (≈ 4.67 µM)	1.56 (≈ 4.67 µM)		6.25 (≈ 18.7 µM)			6.25 (≈ 18.7 µM)			
O=[N+]([O-])c1ccc(/N=C(/Cc2ccc(F)cc2)c2ccc(O)cc2O)cc1	50 (≈ 136 µM)	50 (≈ 136 µM)	> 50	6.25 (≈ 17.1 µM)	> 50	> 50	12.5 (≈ 34.1 µM)	28.7		
Oc1ccc(/C(Cc2ccc(F)cc2)=N\c2ccc(Br)cc2)cc1O	50 (≈ 125 µM)	25 (≈ 62.5 µM)	> 50	12.5 (≈ 31.2 µM)	> 50	> 50	25 (≈ 62.5 µM)			
Oc1ccc(/C(Cc2ccc(Cl)cc2)=N\c2ccc(Br)cc2)c(O)c1	25 (≈ 60 µM)	12.5 (≈ 30 µM)	> 50	3.12 (≈ 7.5 µM)	> 50	> 50	3.12 (≈ 7.5 µM)	9.1		
Oc1ccc(/C(Cc2ccc(F)cc2)=N\c2ccc(Cl)cc2)cc1O	25 (≈ 70.3 µM)	25 (≈ 70.3 µM)	> 50	6.25 (≈ 17.6 µM)	> 50	> 50	6.25 (≈ 17.6 µM)			
O=[N+]([O-])c1ccc(/N=C(/Cc2ccc(Cl)cc2)c2ccc(O)cc2O)cc1	12.5 (≈ 32.7 µM)	25 (≈ 65.3 µM)	> 50	6.25 (≈ 16.3 µM)	> 50	> 50	6.25 (≈ 16.3 µM)	8.7		

Further lines, with some results ahead:

MIC (Staphylococcus aureus) [µg/mL]	MIC (Bacillus subtilis) [µg/mL]	MIC (Trichophyton rubrum) [µg/mL]	MIC (Escherichia coli) [µg/mL]	MIC (Candida albicans) [µg/mL]	MIC (Aspergillus niger) [µg/mL]	MIC (Pseudomonas aeruginosa) [µg/mL]	IC50 [1] [µM]	SMILES	inhibition (AGS [2])	Activity (AGS [3])
25 (≈ 67.6 µM)	50 (≈ 135 µM)	> 50	25 (≈ 67.6 µM)	> 50	> 50	50 (≈ 135 µM)		Oc1ccc(/N=C(/Cc2ccc(Cl)cc2)c2ccc(O)c(O)c2O)cc1		
25 (≈ 68 µM)	25 (≈ 68 µM)	> 50	50 (≈ 136 µM)	> 50	> 50	50 (≈ 136 µM)		Cc1ccc(/N=C(/Cc2ccc(Cl)cc2)c2ccc(O)c(O)c2O)cc1		
		> 50		> 50	> 50			O=C(Cc1ccc(Cl)cc1)c1ccc(O)c(O)c1O		
> 50	25 (≈ 70.7 µM)	> 50	6.25 (≈ 17.7 µM)	> 50	> 50	12.5 (≈ 35.3 µM)	20.5	Oc1ccc(/N=C(/Cc2ccc(Cl)cc2)c2ccc(O)cc2O)cc1		
25 (≈ 60.1 µM)	25 (≈ 60.1 µM)	> 50	25 (≈ 60.1 µM)	> 50	> 50	25 (≈ 60.1 µM)		Oc1ccc(/C(Cc2ccc(F)cc2)=N\c2ccc(Br)cc2)c(O)c1O		
50 (≈ 129 µM)	50 (≈ 129 µM)	> 50	12.5 (≈ 32.2 µM)	> 50	> 50	25 (≈ 64.4 µM)		Oc1ccc(/C(Cc2ccc(Cl)cc2)=N\c2ccc(Cl)cc2)c(O)c1O		
50 (≈ 134 µM)	50 (≈ 134 µM)	> 50	12.5 (≈ 33.6 µM)	> 50	> 50	12.5 (≈ 33.6 µM)		Oc1ccc(/C(Cc2ccc(F)cc2)=N\c2ccc(Cl)cc2)c(O)c1O		
50 (≈ 116 µM)	50 (≈ 116 µM)	> 50	12.5 (≈ 28.9 µM)	> 50	> 50	25 (≈ 57.8 µM)		Oc1ccc(/C(Cc2ccc(Cl)cc2)=N\c2ccc(Br)cc2)c(O)c1O		
		> 50		> 50	> 50			O=C(Cc1ccc(F)cc1)c1ccc(O)c(O)c1O		
50 (≈ 142 µM)	50 (≈ 142 µM)	> 50	25 (≈ 70.8 µM)	> 50	> 50	50 (≈ 142 µM)	63.4	Oc1ccc(/N=C(/Cc2ccc(F)cc2)c2ccc(O)c(O)c2O)cc1		
50 (≈ 141 µM)	50 (≈ 141 µM)	> 50	25 (≈ 70.7 µM)	> 50	> 50	50 (≈ 141 µM)		Oc1ccc(/N=C(/Cc2ccc(Cl)cc2)c2ccc(O)c(O)c2)cc1		
1.56 (≈ 3.23 µM)	0.39 (≈ 0.807 µM)		3.12 (≈ 6.46 µM)			3.12 (≈ 6.46 µM)		NC[C@H]1O[C@H](O[C@H]2[C@H](O)[C@@H](O[C@H]3O[C@H](CO)[C@@H](O)[C@H](N)[C@H]3O)[C@H](N)C[C@@H]2N)[C@H](N)[C@@H](O)[C@@H]1O [BEKANAMYCIN]		
25 (≈ 74.1 µM)	50 (≈ 148 µM)	> 50	12.5 (≈ 37.1 µM)	> 50	> 50	25 (≈ 74.1 µM)		Oc1ccc(/N=C(/Cc2ccc(F)cc2)c2ccc(O)cc2O)cc1		
50 (≈ 142 µM)	50 (≈ 142 µM)	> 50	50 (≈ 142 µM)	> 50	> 50	50 (≈ 142 µM)		Cc1ccc(/N=C(/Cc2ccc(F)cc2)c2ccc(O)c(O)c2O)cc1	inactive	
50 (≈ 125 µM)	50 (≈ 125 µM)	> 50	50 (≈ 125 µM)	> 50	> 50	50 (≈ 125 µM)		O=[N+]([O-])c1ccc(/N=C(/Cc2ccc(Cl)cc2)c2ccc(O)c(O)c2O)cc1		
25 (≈ 65.4 µM)	50 (≈ 131 µM)	> 50	25 (≈ 65.4 µM)	> 50	> 50	25 (≈ 65.4 µM)		O=[N+]([O-])c1ccc(/N=C(/Cc2ccc(F)cc2)c2ccc(O)c(O)c2O)cc1		
50 (≈ 148 µM)	25 (≈ 74.1 µM)	> 50	50 (≈ 148 µM)	> 50	> 50	50 (≈ 148 µM)		Oc1ccc(/N=C(/Cc2ccc(F)cc2)c2ccc(O)c(O)c2)cc1		
